ERAP1 HTS inh: ERAP1 (human) enzyme inhibition; inhibition, % at 10.7 µM; recombinant ERAP1, Leu-AMC fluorescence, 60 min; 340,000 tested, 0.15% active; AID 652197;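 active = mean replicate inhibition of at least 30%, or all replicates individually reaching that 30% level; inactive = mean below 30% and not every replicate reaching it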
FGF22 binding: shifts melting point of recombinant human FGF22; Q9HCT0; recombinant FGF22 thermal shift, SYPRO orange fluorescence; percent of sucrose octasulfate shift, DMSO zero; activity (Tm shift, normalised), % at 9.99 µM; 340,000 tested, 1.5% active; AID 651658;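 active = mean Tm shift, scaled 0 neutral to 100 positive control, at about 1.3% or above, every replicate too, limit read from the data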
Target sequence (Q9HCT0 whole entry, looked up): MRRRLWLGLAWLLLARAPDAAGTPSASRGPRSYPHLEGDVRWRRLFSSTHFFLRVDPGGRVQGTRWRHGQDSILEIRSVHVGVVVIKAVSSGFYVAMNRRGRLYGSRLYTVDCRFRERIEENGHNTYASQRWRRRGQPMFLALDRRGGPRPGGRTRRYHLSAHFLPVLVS
FN deposition inh: fibronectin deposition inhibition | AH1F fibroblasts, Alexa488-fibronectin deposition fluorescence, overnight | inhibition, % at 12.6 µM | 350,000 tested, 0.086% active | AID 743247;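 active = mean inhibition across replicates of 30% or more, regardless of how many single replicates reach that level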
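Material: AH1F fibroblasts assembling fluorescent fibronectin matrix; amount: 10000 AH1F cells/well; medium: DMEM, 2% serum; reagent: Alexa488-fibronectin, 24 nM final in well; dosing: single compound dose, delivered by pin transfer; incubation: 1 h adhesion, overnight exposure; detection: fluorescence after three HBSS washes, excitation 485 nm, emission 525 nm; measure: fibronectin deposition inhibition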
SIRT5 inh: sirtuin-5 (human) deacylase inhibition; Q9NXA8; Purified SirT5, succinyl-peptide AMC, trypsin-coupled fluorescence; inhibition, % at 15 µM; 330,000 tested, 1.1% active; AID 652115; in the data active = inhibition above about 15%
Target sequence (Q9NXA8 whole entry, looked up): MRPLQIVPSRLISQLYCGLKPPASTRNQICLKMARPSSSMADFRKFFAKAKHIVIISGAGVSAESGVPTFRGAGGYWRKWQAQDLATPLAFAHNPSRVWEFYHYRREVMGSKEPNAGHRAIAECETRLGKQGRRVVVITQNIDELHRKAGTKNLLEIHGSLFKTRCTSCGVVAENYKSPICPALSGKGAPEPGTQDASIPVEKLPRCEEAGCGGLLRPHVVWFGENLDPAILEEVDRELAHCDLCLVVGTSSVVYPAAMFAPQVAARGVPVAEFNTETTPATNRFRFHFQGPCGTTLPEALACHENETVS
PGC1a acetyl inh: lowers PGC1a acetylation signal in U2OS cells. AlphaScreen anti-acetyl-lysine; with virally co-expressed GCN5 acetyltransferase. inhibition, % at 15.6 µM. 350,000 tested, 0.17% active;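 active = every replicate shows inhibition of at least 40%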
Hits are given with their value; . = inactive; / = not tested or not shown; ! = a repeat was not active. The list is not random: actives were taken first. Their share in the collection is about 2.2%.

SMILES	ERAP1 HTS inh	FGF22 binding	FN deposition inh	SIRT5 inh	PGC1a acetyl inh
O=C1NC(CCc2ccccc2)C(=O)N1CCOc1cccc(Br)c1 (stereo not given)	.	43.0	.	.	.
CCOC(=O)C1=C(C)N=c2sc(=Cc3cc(Cl)c(OCC(=O)O)c(OC)c3)c(=O)n2C1c1ccccc1Cl (stereo not given)	.	.	.	24	/
C[C@H](CO)N1C[C@H](C)[C@@H](CN(C)C(=O)CN(C)C)Oc2ncc(-c3ccccc3F)cc2C1=O	.	.	.	.	.
Cc1ccc(S(=O)(=O)Nc2ccc3c(c2)C(=O)N([C@H](C)CO)C[C@H](C)[C@@H](CN(C)C(=O)Nc2ccccc2)OCCCC[C@@H](C)O3)cc1	.	.	/	.	.
O=C(O)CN1CCNCCN(CC(=O)O)CCNCC1	.	43	.	/	.
N#Cc1c(SCC(=O)Nc2ccc(C(F)(F)F)cc2)sc2c(O)cc(=O)[nH]c12	.	.	.	.	.
COc1ccccc1NC(=S)N/N=C/c1ccc(O)cc1	.	1.5	.	.	/
CCn1c(C)[n+](Cc2ccccc2)c2ccc(Cl)cc21	.	.	.	.	/
CN(C)Cc1ccccc1CNC(=O)c1ccc(Cl)c(S(=O)(=O)NC2CC2)c1	.	43	.	/	.
C[N+]1(C2CCC3CCCC2C3O)CCCCC1 (stereo not given)	46	.	.	.	/
CCOC1=C/C(=C/c2c(N)n3nc(CC(=O)N4CCCCC4)sc3nc2=O)C=CC1=O	.	.	.	32	.
C[C@H](CO)N1C[C@H](C)[C@@H](CN(C)C(=O)Cc2ccccc2)Oc2cc(C3=CCCCC3)ccc2S1(=O)=O	.	.	.	.	.
Cc1ccccc1C(=O)NCCN1CCOCC1	.	44	.	.	.
CCCNC(=O)C[C@H]1C[C@H]2c3cc(NC(=O)Nc4ccc(F)cc4)ccc3O[C@H]2[C@H](CO)O1	.	.	/	.	.
Cc1nc([N+](=O)[O-])c(SCC(O)CCl)n1Cc1ccc(Cl)cc1 (stereo not given)	.	43	.	.	.
CC(C)CCN1CCN(Cc2cnc(N3CCCC3)s2)CC1CCO (stereo not given)	.	.	.	38	/
O=C(NCCc1ccccc1)C1CCN(S(=O)(=O)N2CCOCC2)CC1	.	44	.	.	.
Cc1ccc(N(C)S(=O)(=O)c2cccc(C(=O)Nc3ccc(N4CCOCC4)cc3)c2)cc1	.	.	.	.	.
Cc1noc(C)c1NC(=O)NCC[C@@H]1CC[C@@H](NC(=O)c2ccncc2)[C@@H](CO)O1	.	.	/	.	.
Cc1cc(C(F)(F)F)n(-c2nc(C(=O)NNS(=O)(=O)c3ccccc3[N+](=O)[O-])cs2)n1	.	.	.	.	110.1
Cc1ccc(-n2c3c(cc(C(=O)NCC(=O)c4ccccc4)c2=O)C(=O)CCC3)cc1	.	.	/	.	.
Cc1ccc(S(=O)(=O)Nc2ccc3c(c2)CC(=O)N([C@@H](C)CO)C[C@@H](C)[C@H](CN(C)CC2CCCCC2)O3)cc1	.	.	/	.	.
COCCN(C[C@@H]1[C@@H](c2ccccc2)[C@H](CO)N1C(C)=O)C(=O)c1cccnc1	.	.	.	16.2	.
O=C(CNC(=O)c1ccccc1)N/N=C/c1cc(Br)ccc1O	.	.	.	.	.
C[C@H](CO)N1C[C@H](C)[C@H](CN(C)C(=O)Cc2ccccc2)Oc2cc(C3=CCCCC3)ccc2S1(=O)=O	.	.	.	15	.
SMILES	ERAP1 HTS inh	FGF22 binding	FN deposition inh	SIRT5 inh	PGC1a acetyl inh
COc1cccc(NC(=S)N/N=C2\CC(C)(C)Oc3ccc(O)cc32)c1	.	.	.	.	.
COc1ccc(CCNC(=O)c2cc(=O)[nH]c3ccccc23)cc1	.	.	.	.	.
S=C(Nc1ccccc1)N1CCN(c2ccccc2)CC1	.	/	.	.	.
CO[C@@H]1CN(C)C(=O)c2ccc(NC(=O)c3cc(C)on3)cc2OC[C@@H](C)N(S(=O)(=O)c2cccc(C)c2)C[C@H]1C	.	.	.	/	.
C[C@@H]1CN([C@H](C)CO)C(=O)c2c(c3ccccc3n2C)-c2ccccc2CO[C@@H]1CN(C)Cc1ccc2c(c1)OCCN2C	.	.	.	16	.
COc1cccc(NC(=O)CN2C(=O)NC(CCc3ccccc3)C2=O)c1 (stereo not given)	.	.	.	.	/
CCOC(=O)C1=C(c2ccccc2)N=c2sc(=Cc3cc(OC)c(OC)c(OC)c3)c(=O)n2C1c1cccs1 (stereo not given)	/	.	.	16	/
C[C@H]1CN([C@@H](C)CO)C(=O)Cc2cc(NS(=O)(=O)c3ccccc3)ccc2O[C@H]1CN(C)Cc1ccccc1	.	.	/	.	.
C=CCN1C(=O)C(CC(=O)Nc2ccccc2)N(Cc2ccccn2)C1=S (stereo not given)	.	44	.	.	.
CN(C)C(CNC(=O)c1ccc(S(=O)(=O)N(C)C)cc1)Cc1ccccc1 (stereo not given)	.	43	/	.	/
COc1cc(=O)n(C)c2ccccc12	.	.	.	.	.
Cc1ccc(S(=O)(=O)Nc2ccc3c(c2)C(=O)N([C@H](C)CO)C[C@@H](C)[C@@H](CN(C)CC2CCCCC2)OCCCC[C@H](C)O3)cc1	.	.	/	18	.
COc1ccc(NC(=O)N(C)C[C@@H]2Oc3ccc(NC(=O)NC4CCCCC4)cc3C(=O)N([C@@H](C)CO)C[C@H]2C)cc1	.	.	/	.	.
Cc1cc(OC(=O)c2ccc(S(=O)(=O)N3CCCCC3)cc2)c([N+](=O)[O-])c(=O)[nH]1	.	.	/	.	/
CCN(CC)CCN1CCn2c3c(c4cc(C)ccc42)CCCC31 (stereo not given)	.	43	.	.	/
C/C(=N\NC(=O)c1cc(C)[nH]n1)c1cccs1	.	44	.	.	.
CCOc1ccc2nc(NC(=O)CSc3nc(SC)ns3)sc2c1	.	1.7	/	.	.
COc1ccc(-c2ccc3c(c2)[C@H]2[C@H](CCN2S(=O)(=O)c2ccc(OC)cc2)[C@@H](CO)N3C)cc1	.	.	.	.	.
CCOc1cc(C(=O)OCc2cccc(OC)c2OC)ccc1OCC(=O)N1CCOCC1	.	.	.	16	.
COc1ccccc1/C=C(/NC(=O)c1ccccc1)C(=O)NCCN1CCOCC1	.	44	.	.	/
O=C(CSc1ccccc1)Nc1nccs1	.	.	.	.	/
C[C@H](O)C#Cc1cnc2c(c1)C(=O)N([C@H](C)CO)C[C@@H](C)[C@@H](CN(C)Cc1cccc(F)c1)O2	.	.	.	.	.
CC(=O)NCCCc1nc2ccccc2n1Cc1cc(C)ccc1C	.	.	.	.	/
COc1ccc2cc(C(=O)C3CCCN(C(=O)CSc4nnc(C)o4)C3)ccc2c1 (stereo not given)	.	.	.	.	/
C[C@@H]1CN([C@@H](C)CO)C(=O)c2cc(NC(=O)Nc3ccc(F)cc3)ccc2O[C@H]1CN(C)C(=O)Nc1ccccc1	.	.	/	.	.
